Laboratory results published in publication PMC4427559 (Drug development and industrial pharmacy, 2015).
Converted amounts (≈) assume the structure as drawn.

Columns and labels:
[1] = Plasma protein binding by ultracentrifugation/ultrafiltration; format: in vitro ADME, human; conditions: 37 °C
[2] = Solubility in common solvents, shaker method, HPLC; format: physicochemical
[3] = cited from earlier work
[4] = Stability in human plasma at 37 °C; format: in vitro ADME
[5] = Solution state pH stability in USP buffers at 37 °C; format: physicochemical; conditions: for Degradation half-life t½: calculated from k
Procedure, shortened: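 Test compound (1 mg/mL acetonitrile stock) added 1:10 to 0.2 M USP buffers (n = 3) in amber vials. Buffers were HCl (pH 2), acid phthalate (pH 3–4), neutralized phthalate (pH 5), phosphate (pH 6–7) and borate (pH 8–10). Incubation at 37 °C, light-protected. Quantified by isocratic C18 HPLC-UV at 300 nm with warfarin IS. Log % remaining plotted against time; half-lives from first-order kinetics.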

[6] = cited from earlier work; remark: listed apart in the source
[7] = Stability in rat plasma at 37 °C; format: in vitro ADME; conditions: male, Sprague Dawley

Oc1ccc(/C=C/c2cc(O)cc(O)c2)cc1 [resveratrol, trans-3,5,4′-trihydroxystilbene]
Bound fraction (%) ±standard deviation (n = 6) ([1]; human plasma spiked at 5 µg/mL): 98.2 ± 0.41%
Bound fraction (%) ±standard deviation (n = 6) ([1]; human plasma spiked at 12.5 µg/mL): 98.5 ± 0.23%
Bound fraction (%) ±standard deviation (n = 6) ([1]; human plasma spiked at 25 µg/mL): 98.3 ± 0.33%
Plasma protein binding (mean) ([1]; human plasma, over 5, 12.5 and 25 µg/mL): 98%
fraction unbound at 30 min ([1]; human, human plasma, Plasma protein binding (mean), over 5, 12.5 and 25 µg/mL): 0.017
Solubility ([2]; PEG-400, room temperature (25 °C), mean, n = 3): 373.85 mg/mL (≈ 1640 mM)
Solubility in words ([2]; water): not soluble
pKa1 [3]: 8.8
pKa2 [3]: 9.8
pKa3 [3]: 11.4
half-life at 50 µg/mL [4]: 54 h
Original concentration remaining ([5]; acidic and neutral conditions, at 193 h): More than 70%
Degradation rate constant k ([5]; pH 2, hydrochloric acid buffer 0.2 M): 0.000506 h⁻¹
Degradation rate constant k ([5]; pH 3, acid phthalate buffer 0.2 M): 0.000353 h⁻¹
Degradation rate constant k ([5]; pH 4, acid phthalate buffer 0.2 M): 0.000151 h⁻¹
Degradation rate constant k ([5]; pH 5, neutralized phthalate buffer 0.2 M): 0.00011 h⁻¹
Degradation rate constant k ([5]; pH 6, phosphate buffer 0.2 M): 0.000147 h⁻¹
Degradation half-life t½ ([5]; pH 6, phosphate buffer 0.2 M): 195.5 days
Degradation rate constant k ([5]; pH 7, phosphate buffer 0.2 M): 0.00247 h⁻¹
Resveratrol remaining ([5]; pH 8, 9 or 10, at 50 and 80 h): Less than 2%
Degradation rate constant k ([5]; pH 8, borate buffer 0.2 M): 0.0488 h⁻¹
Degradation rate constant k ([5]; pH 9, borate buffer 0.2 M): 0.4000 h⁻¹
Degradation half-life t½ ([5]; pH 9, borate buffer 0.2 M): 0.0722 days
Degradation rate constant k ([5]; pH 10, borate buffer 0.2 M): 0.0335 h⁻¹
Water solubility [6]: 0.05 mg/mL
half-life at 50 µg/mL [7]: 25 h
